# Compounds with a hit are over-represented: about 2.6% of the library has one in this group of screens.
# Ecoli rRNA inh – inhibitors of bacterial rRNA selective over humanized ribosomes. 350,000 tested, 1.6% active. AID 720706. E. coli WT GFP vs humanized-ribosome RFP mutants, fluorescence, 24 h; stronger effect = lower value; DMSO median 0, no signal -100. GFP signal change (wild-type ribosome), % (test concentration not listed);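 active = significant combined selectivity score with lowered wild-type GFP, culture density cut under 30%, mutant RFP and density less affected; inactive = any of these conditions unmet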
# FN deposition inh – fibronectin deposition inhibition; AH1F fibroblasts, Alexa488-fibronectin deposition fluorescence, overnight; inhibition, % at 12.6 µM; 350,000 tested, 0.086% active; AID 743247;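 active = mean inhibition across replicates of 30% or more, regardless of how many single replicates reach that level; inconclusive = mean under 30% yet at least half of replicates reach 30%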;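 note: positive control wells lacked labelled fibronectin entirely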
#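 Material: AH1F fibroblast monolayer depositing Alexa488-labelled fibronectin into matrix / Amount: 10000 AH1F cells per well / Signal: fluorescence 485/525 nm / Medium: DMEM, 2% serum / Compound: single dose, pinned / Incubation: 1 h cell adhesion before compound, then overnight fibronectin incubation / Reagent: Alexa488-FN, 24 nM final / Read-out: inhibition of fibronectin deposition signal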
# miR-122 sensor – blocks miR-122 activity in Huh7 sensor cells. Huh7 miR-122 Renilla luciferase sensor, 48 h; neutral wells = 0, positive control = 100. activation (reporter increase), % at 12.5 µM. 340,000 tested, 0.3% active. AID 602342;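 active = mean replicate activation score at least 90 and every replicate individually at or above 90; inconclusive = only one of the two criteria met; inactive = neither criterion met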;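 note: higher luciferase means less miR-122 activity so hits act as miR-122 inhibitors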
# HIV Env fusion – inhibitors of HIV Env-mediated cell fusion; HeLa-JRFL Env/CEM21 cell fusion, luciferase; inhibition, % at 12.3 µM; 360,000 tested, 1.1% active;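 active = mean replicate inhibition score of at least 50 and every replicate individually at or above 50; inconclusive = only one of the two criteria met; inactive = mean below 50 and not all replicates reaching 50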;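 note: 0% = plate neutral controls and 100% = maraviroc near 300 nM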
# S100A4 MyoIIA – blocks human S100A4 binding to myosin IIA peptide. 360,000 tested, 0.14% active. inhibition, % at 10.7 µM. AID 652163. S100A4/TAMRA-MyoIIA peptide fluorescence polarization;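 active = mean inhibition of at least 70% across replicates, with every replicate also reaching that level; inconclusive = mean inhibition reaches 70% but some replicates fall short; inactive = mean inhibition below 70%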
# Target sequence (P26447 whole entry, looked up): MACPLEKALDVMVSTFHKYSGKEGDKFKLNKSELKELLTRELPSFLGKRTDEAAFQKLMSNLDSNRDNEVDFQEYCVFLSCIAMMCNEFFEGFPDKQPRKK
#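 Material: S100A4 monomer protein / Buffer or medium: 50 mM HEPES pH 7.2, 10 mM CaCl2, 100 mM KCl / Times: 5 min incubation before reading / Benchmarks: neutral control DMSO, positive control TFP / Reagent: labelled myosin peptide probe, 5 nM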
# Vif imaging – blocks HIV Vif function. HEK293T cells, Vif self-association by quenched fluorescence, imaging, 24 h. inhibition, % at 7.49 µM. 340,000 tested, 0.35% active. AID 602346; in the data active = inhibition above about 50%, passing the limit was not always enough; inconclusive = no clear call, values can overlap the other calls; inactive = below about 31%
# Active calls of the source: *; ? = inconclusive; · = not tested or not shown; ! = a repeat was not active; [ ] = dose if it differs, or a comment.
SMILES,Ecoli rRNA inh,FN deposition inh,miR-122 sensor,HIV Env fusion,S100A4 MyoIIA,Vif imaging
O=C(Nc1nc2ccc(Cl)cc2s1)c1ccco1,·,8.8,116.1*,-160.9,·,-8.5
O=C(Nc1ccc(Cl)cc1)OCCn1nnnc1C(c1ccccc1Cl)N1CCOCC1 (stereo unspecified),·,·,-10.2,112.9*,·,10.7
Cc1nn(Cc2c(F)c(F)c(F)c(F)c2F)c(C)c1NC(=O)c1ccc(COc2ccccc2Cl)cc1,·,-10.7,-8.2,41.1,·,-10.8
C[C@H]1CC=CC[C@@H](c2ccccc2)NC(=O)[C@H](Cc2ccccc2)N(C)C(=O)c2ccccc2O1 (mixture of isomers),-7.4,-1.9,·,·,·,·
Cn1cnc(S(=O)(=O)N2CCCCN3[C@@H](CO)[C@H](c4ccc(C#CC5CC5)cc4)[C@@H]3C2)c1,·,·,6.4[16.7 µM],·,0.9,·
Oc1ccc(-c2csc(Nc3ncccn3)n2)cc1O,-29.8*,-7.6,·,-74.2,-17.6,10.7
CCCN1C[C@H](C)[C@H](OC)CN(C)C(=O)c2cc(NC(=O)COC)ccc2OC[C@H]1C,1.4,-4.7,4.4[16.7 µM],0.3[16.7 µM],·,·
COc1ccc(CN2C[C@H](O)COC[C@H]3O[C@H](CC(=O)NCc4ccncn4)CC[C@@H]32)cc1,-0.3,2.5,-1.2[16.7 µM],·,-4.6,·
O=C(Nc1cccc(Cl)c1)N[C@H]1CC[C@H](CCNC(=O)C2CCCC2)O[C@@H]1CO,-4.4,-0.2,11.6[16.7 µM],19.8[16.7 µM],1.2,·
Nc1c(C(=O)Nc2ccc(S(=O)(=O)N3CCCC3)cc2)sc2nc3ccc(OC(F)(F)F)cc3cc12,·,-5.7,-3.3,-53.8,·,95.6*
CCOC(=O)c1ccc(NC(=O)CC2SC3=NCCN3C2=O)cc1 (stereo unspecified),19.1,-4.5,·,8.2,-9.3,27.2
Cc1ccc(S(=O)(=O)N2C[C@H]3[C@H]4C(=O)N(c5ccccc5)C(=O)[C@H]4C[C@H](OC(=O)NC4CC4)[C@@]3(O)C2)cc1,-4.1,-2.3,-3.4,-2.9,-0.4,0.6
COc1cccc(S(=O)(=O)N(C)C[C@@H]2Oc3cc(C#CCC(C)C)ccc3S(=O)(=O)N([C@H](C)CO)C[C@@H]2C)c1,2.5,-5.2,-6.9[16.7 µM],61.8*[16.7 µM],5.2,·
C/C(O)=c1/c(=O)nc2cccc3c2=c1c1ccccc1c3=O,4.8,7.0,·,67.3*,8.9,7.0
O=C(N/N=C/c1ccccc1O)c1cccc2ccccc12,-35.5*,8.6,-20.0,2.6,-6.5,3.5
CCCNC(=O)c1cc(C2CCCN(S(=O)(=O)c3cccc4cccnc34)C2)on1 (stereo unspecified),-15.0*,-2.1,23.8,11.0,-2.1,72.5*
COCc1cn(CC[C@H]2CC[C@@H](NC(=O)c3ccc(F)cc3)[C@@H](CO)O2)nn1,-1.8,13.3,·,-3.9[16.7 µM],12.1,·
O=C(N=Nc1c(O)[nH]c2ccc(Br)cc12)c1ccccc1-n1cccc1,-29.0*,·,57.6,·,2.8,25.9
CCN(CC)S(=O)(=O)c1cc(C(=O)N(C)CC(=O)Nc2ccc(Cl)cc2)ccc1Cl,-50.1,0.0,168.4*,21.8,6.7,-2.6
Cc1cc(F)ccc1S(=O)(=O)Nc1ccccc1C(=O)NCc1cccnc1,-23.6*,-12.4,·,8.7,-5.3,-8.0
COc1cccc(F)c1C(C[N+](=O)[O-])c1c(N)n(C)c(=O)n(C)c1=O (stereo unspecified),-24.1*,4.5,50.1,-43.7,-6.0,28.3
N#Cc1ccc(OCC(=O)N2CCN(S(=O)(=O)c3ccc(Cl)s3)CC2)cc1,-19.5*,3.2,·,4.9,-10.5,-15.2
C[C@@H]1CN([C@@H](C)CO)S(=O)(=O)c2ccc(-c3ccccc3)cc2O[C@H]1CN(C)C,-3.6,·,8.9[16.7 µM],-13.0[16.7 µM],-3.5,·
Cc1cccc(NC(=O)C2CCN(S(=O)(=O)c3ccc4c(c3)OCCCO4)CC2)n1,-8.2,-0.3,0.2,83.0*,-0.6,·
C[C@@H]1CN([C@H](C)CO)S(=O)(=O)c2ccc(C#Cc3cccc(F)c3)cc2O[C@@H]1CN(C)C(=O)CN1CCOCC1,-0.8,2.9,-2.3,80.7*!,1.1,3.2
SMILES,Ecoli rRNA inh,FN deposition inh,miR-122 sensor,HIV Env fusion,S100A4 MyoIIA,Vif imaging
Cc1ccc(S(=O)(=O)N(Cc2ccc(Cl)cc2)c2ccccc2C(=O)NCc2ccco2)cc1,·,-9.2,·,68.8*,·,7.6
Cc1ccccc1NC(=O)COc1ccccc1C,-24.1,4.1,0.9,-33.8,3.0,17.6
N#CCCCCn1ccc(NC(=O)c2ccc(Cl)cc2O)n1,-30.4*,9.1,·,2.3,-4.6,-9.3
Cc1ccc(S(=O)(=O)N(C)C[C@H]2Oc3ccc(NC(=O)CCN4CCOCC4)cc3C(=O)N([C@@H](C)CO)C[C@H]2C)cc1,4.1,·,19.1[16.7 µM],·,22.0,·
O=Cc1ccc2c(c1)CCN2Cc1ccccc1,-18.8*,10.1,·,-30.3,-1.3,-19.4
CCNc1nc2c(c(=O)n(C)c(=O)n2C)n1Cc1ccc(Cl)cc1,7.3,-5.3,-12.1,60.1*,-2.9,-25.4
Cc1c(-n2c(SCC(C)C)nc3ccccc3c2=O)c(=O)n(-c2ccccc2)n1C,-26.4*,14.1,·,-11.7,0.5,2.5
CO[C@H]1CN(C)C(=O)c2cc(NC(C)=O)ccc2OC[C@H](C)N(C(=O)c2ccccc2F)C[C@@H]1C,1.8,0.8,-5.3[16.7 µM],·,2.8,·
O=S(=O)(/C=C/c1ccccc1)Nc1ccc(F)cc1,-33.4,-12.5,·,7.7,-0.6,0.5
O=C(c1cc(COc2ccc3ncccc3c2)on1)N1CCCC1,-23.6*,-6.6,-3.9,-16.6,-16.3,0.1
O=S(=O)(O)c1cccc(N=Nc2c(O)ccc3ccccc23)c1,-33.2*,-1.9,-9.5,14.5,-34.9,1.4
COc1ccc(NC(=O)N(C)C[C@H]2Oc3c(cccc3N(C)C)C(=O)N([C@H](C)CO)C[C@H]2C)cc1,-2.2,·,8.0[16.7 µM],-1.2[16.7 µM],-18.6,·
COC(=O)Nc1ccc(S(=O)(=O)N2CCCc3ccccc32)cc1,·,14.9*,63.8,59.0*,·,-5.5
COc1cc(OC)cc(C(=O)N[C@H](C(=O)OCC(=O)c2c[nH]c3ccccc23)C(C)C)c1,15.8,13.9,-2.3,·,-3.4,-5.8
C[C@@H]1CN([C@H](C)CO)C(=O)Cc2cc(NC(=O)Nc3cccc4ccccc34)ccc2O[C@@H]1CN(C)C(=O)NC1CCCCC1,·,·,120.5*[16.7 µM],10.5[16.7 µM],16.8,·
O=C(C[C@@H]1C=C[C@@H](NC(=O)Nc2ccc3c(c2)OCO3)[C@H](CO)O1)NCc1ccccc1,-0.8,-7.8,·,-27.3[16.7 µM],1.1,·
COCC(=O)Nc1ccc2c(c1)OC[C@H](C)NC[C@H](C)[C@@H](OC)CN(C)C2=O,2.7,-0.8,·,·,-5.9,·

# Screening results: PubChem, Broad Institute
